Experimental data as given in PMC5110367 (Nature chemical biology, 2016).
Substitutions are numbered along the chain they refer to. Where two headings read alike, the source gives them in different places.

Columns and labels:
[1] = system: Ppara-null hippocampal neurons; assay type: cell-based, mouse
Summary of the method: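 Cell lysates were made in RIPA buffer with protease/phosphatase inhibitors, needle-sheared, rotated 30 min at 4°C and spun at 18,000 × g. Samples of 15–30 μg were run on 10% or 12% SDS gels and semidry-transferred to nitrocellulose. Anti-CREB (1:1000) was applied overnight at 4°C, then IR-dye secondary (1:17,000) for 45 min at room temperature. Infrared imaging followed, with densitometry normalised to loading controls.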

FL-Ppara = molecular target: T1, FL-Ppara (Mus musculus, UniProt P23204); assay type: cell-based; conditions: Ppara-null astrocytes transduced with lenti-FL-Ppara, 4 h
T1 sequence (P23204 1-468): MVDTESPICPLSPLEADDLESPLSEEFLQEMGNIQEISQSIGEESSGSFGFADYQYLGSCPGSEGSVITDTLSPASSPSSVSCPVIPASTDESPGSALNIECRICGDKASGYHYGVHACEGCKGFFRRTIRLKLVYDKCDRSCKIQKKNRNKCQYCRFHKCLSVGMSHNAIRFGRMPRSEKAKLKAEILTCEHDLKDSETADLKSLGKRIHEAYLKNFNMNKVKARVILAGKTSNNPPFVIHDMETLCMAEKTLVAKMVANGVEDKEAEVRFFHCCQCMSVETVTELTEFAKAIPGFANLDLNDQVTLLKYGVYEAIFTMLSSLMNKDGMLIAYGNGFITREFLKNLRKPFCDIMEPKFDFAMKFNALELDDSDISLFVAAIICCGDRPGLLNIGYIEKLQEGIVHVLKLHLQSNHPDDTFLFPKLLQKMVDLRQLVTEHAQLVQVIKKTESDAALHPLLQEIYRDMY

Y464D-PPARα = molecular target: T2, Y464D-PPARα (Mus musculus, UniProt P23204, Y464D); test: Thermal shift assay of Y464D-PPARα with ligands; assay type: binding
T2 sequence (P23204 1-468 Y464D): T1 sequence (P23204 1-468) with Y464D
Summary of the method: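 Differential scanning fluorimetry used purified Y464D-PPARα protein (0.5–1 μg per reaction) in kit thermal shift buffer with dye, with or without test compound. The real-time cycler ran 25°C for 2 min, then 70 cycles of 27°C 15 s/26°C 1 min with 1°C auto-increment. Signal was read on the ROX filter, and melting temperature (Tm) was derived.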

Y314D-Ppara = molecular target: T3, Y314D-Ppara (Mus musculus, UniProt P23204, Y314D); assay type: cell-based; conditions: Ppara-null astrocytes transduced with lenti-Y314D-Ppara, 4 h
T3 sequence (P23204 1-468 Y314D): T1 sequence (P23204 1-468) with Y314D

PPARβ-LBD = molecular target: T4, PPARβ-LBD (Homo sapiens, UniProt Q03181); test: GC-MS of hippocampal nuclear extracts after pull-down with GST-PPARβ-LBD; assay type: binding; conditions: mouse hippocampal nuclear extracts
T4 sequence (Q03181 211-439 limits assumed): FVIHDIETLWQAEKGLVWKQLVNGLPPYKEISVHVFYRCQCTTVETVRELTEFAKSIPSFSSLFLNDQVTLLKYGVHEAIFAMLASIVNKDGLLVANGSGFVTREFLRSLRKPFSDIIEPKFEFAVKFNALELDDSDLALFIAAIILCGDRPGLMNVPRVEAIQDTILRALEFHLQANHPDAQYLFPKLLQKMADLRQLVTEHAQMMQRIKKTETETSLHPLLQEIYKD

PPRE-luciferase activity = assay type: cell-based, mouse
[2] = system: Ppara-null hippocampal neurons; test: Dendritic spine density; assay type: cell-based, mouse; conditions: Ppara-null neurons transduced with lenti-FL-Ppara or lenti-Y464D-Ppara
Summary of the method: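 Ppara-null hippocampal neurons were taken from E18 fetuses and treated with 10 μM AraC to remove glia. They were differentiated 9–10 days, then transduced 48 h with lentivirions carrying GFP (vector), FL-Ppara or Y464D-Ppara. Neurons then received vehicle (DMSO) or test compound for 24 h. They were stained with Dylight-554-phalloidin, and spine density was scored by fluorescence microscopy.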

PPRE luciferase activity = test: PPRE-luciferase assay in Pparb-null astrocytes; assay type: cell-based, mouse; conditions: for inhibition by GW9662 of ligand-mediated increase in PPRE-luciferase activity: Pparb-null astrocytes pre-treated with PPARγ-antagonist GW9662; for PPRE luciferase activity: Pparb-null astrocytes, 4 h
Summary of the method: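 Astrocytes were taken from mixed glial cultures of 7-day-old Pparb-null mouse pups and pretreated with the PPARγ antagonist GW9662. At 60–70% confluence they were transfected with tk-PPREx3-Luc reporter. After 24 h they were treated with graded concentrations of test compound for 4 h, then luciferase activity was read.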

[3] = Ppara-null neurons transduced with FL-Ppara
[4] = Ppara-null neurons transduced with lenti-Y314D-Ppara
[5] = Ppara-null neurons transduced with lenti-Y464D-Ppara
[6] = Ppara-null neurons transduced with lenti-Y464D/Y314D-Ppara
[7] = Ppara-null hippocampal neurons transduced with lenti-Y314D/Y464D-Ppara
[8] = Ppara-null hippocampal neurons transduced with lenti-Y464D-Ppara

Row | PPRE-luciferase reporter activity (FL-Ppara) | effect on Tm (Y464D-PPARα) | GC-MS peak after pull-down with PPARβ-LBD (PPARβ-LBD) | inhibition by GW9662 of ligand-mediated increase in PPRE-luciferase activity (PPRE luciferase activity) | SMILES | expression of CREB [1, 3] | expression of CREB [1, 4] | expression of CREB [1, 5] | expression of CREB [1, 6] | PPRE-luciferase activity (Y314D-Ppara) | PPRE-luciferase activity (PPRE-luciferase activity; [7]) | PPRE-luciferase activity (PPRE-luciferase activity; [8]) | density of dendritic spines [2] | PPRE luciferase activity (PPRE luciferase activity)
1 | markedly induced PPRE reporter activity | did not alter the Tm | did not exhibit any peak | remained unable to inhibit | CCCCCCCCCCCCCCCC(N)=O [HEX, hexadecanamide] | stimulated the expression of CREB | only partially restored the expression of CREB | remained unable to increase the expression of CREB | remained unable to increase the expression of CREB | partial induction of PPRE-luciferase activity | completely abrogated the PPRE-luciferase activity | completely abrogated the PPRE-luciferase activity | stimulated the density of spines only when Ppara-null neurons were transduced with lenti-FL-Ppara, but not lenti-Y464D-Ppara | markedly increased PPRE luciferase activity
2 | markedly induced PPRE reporter activity | did not alter the Tm | did not exhibit any peak | remained unable to inhibit | CCCCCCCCC=CCCCCCCCC(N)=O [OCT, 9-octadecenamide] | stimulated the expression of CREB | only partially restored the expression of CREB | remained unable to increase the expression of CREB | remained unable to increase the expression of CREB | partial induction of PPRE-luciferase activity | completely abrogated the PPRE-luciferase activity | completely abrogated the PPRE-luciferase activity | stimulated the density of spines only when Ppara-null neurons were transduced with lenti-FL-Ppara, but not lenti-Y464D-Ppara | markedly increased PPRE luciferase activity
